m5-HT2A agonist – activates the mouse 5-HT2A serotonin receptor; P35363; CHO-K1 mHTR2A beta-arrestin complementation, luminescence; percent of 30 µM serotonin response; activation, % at 7.6 µM; AID 624169; 360,000 tested, 0.66% active;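 active = activation above a run cutoff, the mean activation of all tested compounds plus 3 SD, cut at about 14% in these data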;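 note: 0% = plate median of compound wells and 100% = 30 µM serotonin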
EBI2 antag – EBI2 (human) antagonism. P32249. EBI2 beta-arrestin recruitment, luminescence, 7a,25-OHC stimulated. inhibition, % at 5 µM. 360,000 tested, 0.81% active; in the data active = inhibition above about 38%;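 note: enzyme fragment complementation signal reports receptor beta-arrestin coupling in cells; 0% = agonist plus DMSO wells and 100% = wells without agonist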
APJ antag – APJ receptor antagonism | P35414 | CHO-K1 APJ beta-arrestin complementation, luminescence | inhibition, % at 20 µM | 330,000 tested, 0.32% active | AID 2521;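 active = inhibition above about 40% at 20 µM, limit read from the data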;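 note: cells challenged with 10 nM apelin-13 agonist together with compound; plate controls were apelin-13 plus DMSO wells for no effect and DMSO wells lacking apelin-13 for full effect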
APJ ag – agonists of human APJ apelin receptor. activation, % at 20 µM. 330,000 tested, 0.11% active. CHO-K1 APJ PathHunter beta-arrestin, luminescence; 0% DMSO wells, 100% apelin. AID 2520;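 active = activation more than six SD over the plate average, tested at 20 µM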;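 note: 0% = DMSO alone and 100% = apelin-13 at 10 nM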
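assay system = CHO-K1 APJ beta-arrestin complementation cell line | input = cell density 1000 per well | dosing = compound 20 µM once, DMSO 1% | timing = compound 90 min 25 °C, reagent 1 h | measured by = luminescence from split beta-galactosidase complementation, Galacton Star/Emerald II substrate | read-out basis = APJ agonist activity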
CCR6 antag – CCR6 (human) receptor antagonism | P51684 | CHO-K1 CCR6 PathHunter beta-arrestin, luminescence, CCL20-stimulated | inhibition, % at 20 µM | 340,000 tested, 0.49% active | AID 493098;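 active = compounds whose inhibition of the agonist-driven luminescence signal at 20 µM reaches about 50%, limit read from the data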;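 note: cells stimulated with CCL20 at 14 nM final; plate controls were DMSO with CCL20 for no effect and DMSO without agonist for full effect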
Target sequence (P51684 whole entry, looked up): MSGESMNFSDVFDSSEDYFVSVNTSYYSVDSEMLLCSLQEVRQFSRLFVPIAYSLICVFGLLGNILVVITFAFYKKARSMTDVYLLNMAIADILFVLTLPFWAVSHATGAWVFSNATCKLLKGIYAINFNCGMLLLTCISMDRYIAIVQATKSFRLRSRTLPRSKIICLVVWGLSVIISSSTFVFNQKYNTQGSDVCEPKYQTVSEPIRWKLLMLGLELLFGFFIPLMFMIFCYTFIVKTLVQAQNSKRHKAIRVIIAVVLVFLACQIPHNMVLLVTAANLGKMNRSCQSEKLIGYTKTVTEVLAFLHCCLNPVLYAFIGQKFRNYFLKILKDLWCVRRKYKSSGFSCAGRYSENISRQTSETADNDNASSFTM
CXCR6 block – blocks human CXCR6 beta-arrestin recruitment; O00574; 360,000 tested, 0.36% active; CHO-K1 PathHunter CXCR6 beta-arrestin, luminescence; inhibition, % at 20 µM; in the data active = inhibition above about 34%, passing the limit was not always enough;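 note: antagonist mode with CXCL16 agonist at 10 nM final; 0% = 10 nM CXCL16 with DMSO and 100% = unstimulated wells without agonist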
APJ antag confirm – confirmation of human APJ apelin receptor antagonists | inhibition, % at 20 µM | 950 tested, 66% active | AID 2766 | APJ beta-arrestin recruitment, luminescence, antagonist mode | shares compounds with APJ antag; in the data active = inhibition above about 50%
Active calls of the source: *; . = not tested or not shown. Rows were chosen to be rich in hits. Some 2.1% of all compounds tested hit in one or more screens of this group.

SMILES | m5-HT2A agonist | EBI2 antag | APJ antag | APJ ag | CCR6 antag | CXCR6 block | APJ antag confirm
COc1ccc(C(=O)NC(=S)Nc2cccc(Cl)c2N2CCOCC2)cc1[N+](=O)[O-] | -3 | 42* | 81* | -10 | 33 | 27 | 55*
CCOC(=O)c1cc(-c2cc(OC)c(OC)c(OC)c2)nc2c1c(=O)[nH]c(=O)n2Cc1ccccc1 | 3 | 29 | 55* | -6 | 35 | 28 | 40
COc1cc(C=C2CN(C)C(=O)C2=O)ccc1O | -3 | 7 | . | . | . | 32 | .
Cc1nc(NC(=O)c2ccccc2)sc1Cc1ccc2c(c1)OCO2 | -2 | -5 | 12 | -4 | 5 | 9 | .
O=C1C2C(C(=O)N1/N=C/c1ccco1)C1C=CC2C12CC2 (stereo unspecified) | 3 | -1 | 10 | -1 | -10 | -5 | .
COc1ccccc1Nc1nc(N2CCCC2)nc(N2CCOCC2)n1 | 2 | -7 | 17 | -6 | 12 | -5 | .
CC(=O)C1=C(c2cccc([N+](=O)[O-])c2)N(C(C)=O)n2c(C)nnc2S1 | 2 | 58* | 107* | -21 | 70* | 19 | 154*
COc1ccc2oc(C(=O)OCC(=O)N3CCN(C(C)=O)CC3)c(C)c2c1 | -4 | -7 | -8 | 3 | -9 | -7 | .
Cc1ccc(-n2[nH]c(C)c(C=Nc3ccc(S(=O)(=O)N4CCOCC4)cc3)c2=O)c(C)c1 | . | . | 4 | 0 | . | . | .
CCOc1cccc(/C=C/c2ccc3cccc(O)c3n2)c1OC | -18 | 13 | 43* | -9 | 31 | 24 | 72*
CN1CCN(C(=O)/C(=C\c2ccccc2)c2ccccc2)CC1 | -3 | -3 | 10 | 2 | 3 | -10 | .
CC(C)(C)c1cc(Cl)c(O)c(NC(=S)NC(=O)c2cccnc2)c1 | -1 | 19 | 67* | -9 | 52* | 40* | 78*
O=[N+]([O-])c1cc(S(=O)(=O)Nc2cccc(Cl)c2)ccc1N/N=C/c1ccc(N2CCOCC2)cc1 | -4 | 9 | 48* | -12 | 50* | 36 | 96*
COC(=O)c1ccc(N2NC(=O)/C(=C/c3cc(OC)c(O)c(OC)c3)C2=O)cc1 | -4 | -9 | 45* | -8 | 49 | 39 | 33
Cc1cccc(C)c1Cn1c(C)c(C(=O)NCc2ccccc2C(F)(F)F)sc1=O | -3 | 30 | . | . | . | 7 | .
Cc1ccc(N=C2C(=O)Nc3ccccc32)cc1 | 1 | 11 | 40* | -10 | 56* | 34 | 78*
COc1ccc(S(=O)(=O)N2CCCC(C(=O)NCc3ccccn3)C2)cc1 (stereo unspecified) | 1 | -2 | -6 | 1 | -13 | -8 | .
CC(Sc1nnnn1C)C(=O)NC1CCCc2ccccc21 (stereo unspecified) | 0 | -8 | 5 | -1 | -3 | 3 | .
COc1cc(OC)cc(C(=O)N[C@H](C(=O)OCC(=O)c2ccc(C)c([N+](=O)[O-])c2)C(C)C)c1 | 1 | 7 | 48* | -14 | 50* | 18 | 51*
C=CCc1cccc(/C=N/NC(=O)C(=O)Nc2ccc(C)cc2)c1O | 2 | 4 | -4 | 2 | 14 | -1 | .
O=C(C[C@@H]1C/C=C/CC[C@H](Cc2ccc(F)cc2)C(=O)OCCNC1=O)N[C@H](CO)Cc1ccccc1 | -2 | -10 | -8 | 2 | -17 | -4 | .
CCNC(=O)COc1ccc(C=O)cc1OC | -3 | -6 | -1 | -4 | 4 | -9 | .
COCCCNCCOCCSc1ccc(Cl)cc1 | -1 | -7 | 4 | -1 | 16 | 5 | .
COc1ccc(C(=O)Nc2nc(C)cs2)cc1S(=O)(=O)N1CCOCC1 | -1 | 4 | . | . | . | 2 | .
CC(C)N1CCc2c(sc(NC(=O)c3cc(-c4cccs4)nc4ccccc34)c2C(N)=O)C1 | 5 | 6 | 46* | -15 | 62* | 17 | 65*
SMILES | m5-HT2A agonist | EBI2 antag | APJ antag | APJ ag | CCR6 antag | CXCR6 block | APJ antag confirm
COCCNc1nc(NCCOc2ccccc2Cl)c2sccc2n1 | -6 | 8 | . | . | . | -14 | .
O=C(CCc1ccccc1)OCC(=O)c1cccc([N+](=O)[O-])c1 | 7 | 8 | 66* | -8 | 42 | 16 | 64*
COC(=O)C(CC(C)C)NC(=O)C(Cc1ccccc1)NC(=O)C1CCCN1C(=O)OC(C)(C)C (stereo unspecified) | -2 | 6 | 48* | -6 | 52* | 36 | 37
Cc1ccc(NC(=O)CN2C(=O)N/C(=C/c3ccc(C)o3)C2=O)cc1 | 2 | 5 | 42* | -4 | -7 | 30 | 28
CC(c1ccccc1)N1C(=O)OC(C)(C)C1(C)O (stereo unspecified) | -5 | -2 | 72* | 4 | 1 | 0 | 8
CCCCCCCCCCCCCCCC[N+](C)(C)CCN(Cc1ccc(OC)cc1)c1ncccn1 | 12 | -5 | 51* | -14 | 65* | 5 | 42
COc1cc(C(=O)N/N=C(\c2ccccc2)c2ccccn2)cc(OC)c1OC | -4 | 17 | 43* | 0 | 90* | 63* | 73*
Cc1nc(SCc2nc3ccc(Cl)cc3[nH]2)c2oc3ccccc3c2n1 | 4 | 17 | 9 | -3 | 5 | 2 | .
Nc1ccccc1SCC(=O)Nc1nc(-c2ccccc2)cs1 | 6 | -6 | 5 | -3 | 7 | -8 | .
O/N=C1/CCCCc2sccc21 | 2 | -4 | -23 | -2 | 3 | -1 | .
CCN(CC)CCSc1nnc(Nc2ccccc2)n1-c1ccccc1 | -3 | 10 | 51* | -2 | -5 | 6 | 20
CC(C)NC(=S)N/N=C1\CCCCC1C1CCCCC1 (stereo unspecified) | 1 | -10 | 43* | -7 | 85* | 28 | 85*
CCOC(=O)C(C(=O)OCC)c1cc(Br)c2noc3c2c1C(=O)c1ccccc1-3 | 0 | -5 | 41* | -4 | 83* | 78* | 105*
C/C(=N\NC(=S)NCCc1ccccc1)c1ccc(O)cc1O | -6 | 6 | -5 | 7 | 9 | 0 | .
NC(=O)c1sc2nc(-c3ccccc3)c3c(c2c1N)CCCC3 | 0 | 6 | 47* | -10 | 11 | 13 | 16
CC1(C)C(c2ccccc2)=NC(c2ccc(Br)cc2)N1O (stereo unspecified) | -4 | 20 | 77* | -11 | 58* | 34 | 33

Screening results: PubChem, several laboratories
